IC50 data for one molecule are collected here from PMC8179660 (Chemical Science, 2021).

The assay concerns the target T1, p300 (Homo sapiens, UniProt Q09472).
T1 sequence (Q09472 1284-1673 limits assumed): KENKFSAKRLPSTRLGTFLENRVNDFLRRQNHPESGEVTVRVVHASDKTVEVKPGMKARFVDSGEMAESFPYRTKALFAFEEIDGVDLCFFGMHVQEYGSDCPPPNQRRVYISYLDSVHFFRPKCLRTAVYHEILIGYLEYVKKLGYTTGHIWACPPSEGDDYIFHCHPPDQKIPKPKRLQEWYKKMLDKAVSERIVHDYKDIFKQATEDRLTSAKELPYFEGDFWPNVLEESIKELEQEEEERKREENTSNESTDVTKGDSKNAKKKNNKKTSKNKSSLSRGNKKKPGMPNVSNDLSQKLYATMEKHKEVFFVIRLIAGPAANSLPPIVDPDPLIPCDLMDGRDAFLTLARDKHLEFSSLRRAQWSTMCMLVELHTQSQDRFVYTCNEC
Nature of the assay: radioactive acetyltransferase activity-based IC50 assay. It is filed as biochemical. The procedure, abridged:
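Test compounds came from a DNA-encoded peptide macrocycle library affinity selection against p300 using a poly-His/Ni-NTA magnetic bead binding system. They were resynthesized off-DNA, without the DNA tag, and tested for p300 inhibition in a radioactive acetyltransferase activity assay to derive IC50.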

Regarding `CC(C)C[C@H]1NC(=O)[C@@H](NC(=O)CCc2cccc([N+](=O)[O-])c2)Cc2ccc(cc2)SC[C@@H](C(N)=O)NC(=O)CC2(CCCCC2)CNC1=O` [Compound 33-C], the IC50 worked out at 5.2 µM.
